# This is a sample that favours compounds with a hit; in the whole collection about 2.6% have one here.
# proCasp3 act = procaspase-3 (human) activation; P42574; recombinant procaspase-3 D3A, Ac-DEVD-pNA absorbance 405 nm; activation, % at 8.5 µM; 330,000 compounds, 0.11% hits; AID 463141;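 active = activation above the mean of all tested compounds plus 3 SD, cut at about 21% in these data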;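 note: 0% = DMSO alone and 100% = DMSO wells spiked with extra 5 µM PC-3 D3A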
# Target sequence (P42574 whole entry D9A/D28A/D175A): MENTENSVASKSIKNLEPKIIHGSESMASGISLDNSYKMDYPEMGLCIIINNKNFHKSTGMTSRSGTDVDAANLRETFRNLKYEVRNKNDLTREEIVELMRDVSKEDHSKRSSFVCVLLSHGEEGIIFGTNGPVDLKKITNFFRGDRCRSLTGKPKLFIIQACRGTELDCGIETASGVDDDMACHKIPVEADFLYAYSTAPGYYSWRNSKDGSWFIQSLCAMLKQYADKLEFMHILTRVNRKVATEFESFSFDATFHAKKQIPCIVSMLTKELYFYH
#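 Evaluation: percent activation relative to control range; Material: Procaspase-3 D3A mutant, all three cleavage aspartates alanine; Compound: single dose, 8.5 µM nominal compound, 0.8% DMSO; Replication: one well per compound; Signal: absorbance at 405 nm, 0 and 120 min; Schedule: 1 h preincubation plus 2 h reaction at 25 °C.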
# PolyA inh = yeast polyadenylation inhibition; AID 1875; activity score, % at 12 µM; S. cerevisiae SKY197-pL101 polyadenylation reporter, beta-gal luminescence; efflux-impaired pdr1/pdr3 knockout yeast; score 100 = 6 SD above DMSO; 300,000 compounds, 0.02% hits;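 active = lowest replicate activity score at least 50, where 100 means six control SD above control mean; inconclusive = lowest score under 50 but half or more replicates reach 50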;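 note: yeast exposed to compound for 9 h at 30 °C; higher score means more reporter readthrough which indicates perturbed polyadenylation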
# procasp7 counter = counter-screen for procaspase-3 activators: activators of human procaspase-7. P55210. recombinant procaspase-7, Ac-DEVD-pNA absorbance 405 nm; D23A/D198A/D206A triple mutant, cannot self-cleave; scale: DMSO 0, 5 µM enzyme 100. activation, % at 8.5 µM. 330,000 compounds, 0.093% hits;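 active = percent activation above the screen-wide mean plus 3 SD, cut at about 25% in these data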
# Target sequence (P55210 whole entry D23A/D198A/D206A): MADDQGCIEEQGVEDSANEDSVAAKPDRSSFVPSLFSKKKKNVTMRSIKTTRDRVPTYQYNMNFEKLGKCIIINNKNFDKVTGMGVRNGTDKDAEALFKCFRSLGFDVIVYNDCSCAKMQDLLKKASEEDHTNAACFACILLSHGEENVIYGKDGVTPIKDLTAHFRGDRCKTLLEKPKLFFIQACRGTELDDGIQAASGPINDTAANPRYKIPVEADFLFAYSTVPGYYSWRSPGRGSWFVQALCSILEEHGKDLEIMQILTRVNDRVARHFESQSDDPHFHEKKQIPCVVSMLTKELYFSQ
#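 Test system: Procaspase-7 triple mutant (PC-7 D3A). Also added: Ac-DEVD-pNA substrate, 400 µM as added. Schedule: 1 h enzyme–compound preincubation and 2 h substrate reaction, both 25 °C. Signal: p-Nitroaniline absorbance at 405 nm, read at 0 and 120 min. Control set: low DMSO alone, high DMSO plus 5 µM PC-7.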
# AHR activator = human AHR activation. AHR-responsive luciferase reporter cells, luminescence. 320,000 compounds, 2.5% hits. activation, % at 5 µM. P35869; in the data active = activation above about 47%;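 note: 0% = vehicle wells and 100% = reference agonist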
# * hit, by the source's call; ? = inconclusive; / = no result shown.
SMILES,proCasp3 act,PolyA inh,procasp7 counter,AHR activator
N/C(=N\c1nc2ccccc2o1)NC(=O)c1cccc(Cl)c1,-5.3,-9.6,-3.8,30.6
CCNC(=O)NC(=O)CSc1ccc(S(=O)(=O)N(C)C2CCCCC2)cn1,-17.1,/,-26.7,-0.4
COc1ccc(OC)c(C=Nc2ccccc2-c2nc3ccccc3[nH]2)c1,-2.6,2.2,2.8,86.5*
O=C(Nc1ccc2c(c1)OCO2)c1ccc2nc[nH]c2c1,0.7,-3.3,5.0,61.7*
C=C(NC(=O)C(=C)NC(=O)c1csc(C2=NC3c4csc(n4)C4NC(=O)c5csc(n5)C([C@@](C)(O)C(C)O)NC(=O)C5CSC(=N5)/C(=C\C)NC(=O)C(C(C)O)NC(=O)c5csc(n5)[C@]3(CC2)NC(=O)C(C)NC(=O)C(=C)NC(=O)C(C)NC(=O)C(C(C)CC)NC2C=Cc3c(C(C)O)cc(nc3C2O)C(=O)OC4C)n1)C(N)=O (stereo partly drawn),6.4,/,-0.7,-6.5
CCOc1ccc(S(=O)(=O)Nc2ccc(C(=O)N/N=C(\C)c3ccc(-n4ccnc4)cc3)cc2)cc1,5.5,6.3,-11.2,53.7*
CCCCNc1nc(N(C)c2ccccc2)nc(-n2ccnc2)n1,3.1,-15.1,-0.3,61.2*
O=C(O)CCSCCCN1C(=O)c2cccc3cccc(c23)C1=O,2.5,-5.6,-9.8,48.8*
CC(C)(C)c1cc(C(=O)N/N=C/c2ccco2)n[nH]1,9.7,11.4,-3.4,14.7
CCCCc1cc2c(c(NC(=O)CC)n1)c(=O)oc1ccccc12,/,-3.7,/,/
COc1ccccc1NCC(=O)NN=C1CCS(=O)(=O)c2ccc(F)cc21,-4.3,/,4.1,49.2*
Cc1ccc(S(=O)(=O)N2[C@@H](c3ccc(Br)cc3)C(C(=O)O)=C[C@H]2C(C)(C)C)cc1,10.2,/,5.1,-0.9
CCN(CC)c1ccc(/C=C(\C#N)c2ccccn2)cc1,-24.8,-36.6,-25.1,-8.5
Cc1ccc(NC(=O)CCc2nc3ccccc3c(=O)[nH]2)cc1S(=O)(=O)N1CCOCC1,-0.1,7.9,3.7,1.9
Cc1ccc(C)c(SCC(=O)N(C)CC(=O)Nc2ccc(N3CCOCC3)cc2)c1,6.1,-1.7,0.8,4.3
COc1cccc(-c2nc(-c3ccccn3)no2)c1,0.2,-6.1,9.2,64.0*
Cc1cc(C)c(S(=O)(=O)Nc2ccc(O)cc2)cc1C,1.1,10.8,-14.9,0.0
COc1ccc(/C=C2/CCc3ccccc3C2=O)cc1OC,2.6,-28.5,2.7,3.7
O=C(Nc1ccc(S(=O)(=O)Nc2ncccn2)cc1)C(F)(F)F,8.2,-16.0,1.1,0.4
O=C(COC(=O)c1cncc(Br)c1)NC12CC3CC(CC(C3)C1)C2,9.0,/,6.6,-0.8
O=C(COC(=O)Cc1ccc(S(=O)(=O)N2CCOCC2)s1)Nc1ccccc1,8.3,/,-0.6,-1.7
O=C(CNC(=O)c1ccco1)N=Nc1c(O)n(CCc2ccccc2)c2ccccc12,10.5,3.0,-6.4,58.7*
CC(C)Cn1c(N)c(C(=O)COC(=O)C2Cc3ccccc3CN2S(C)(=O)=O)c(=O)n(C)c1=O (stereo not drawn),8.8,/,3.3,1.9
C[C@H](NC(=O)c1nc[nH]c1C(=O)NC1CCNCC1)C(=O)OCc1ccccc1,0.3,/,0.5,-1.6
COC(=O)C1=CN(c2ccc(OC)cc2)C=C(C(=O)OC)C1c1cccc(F)c1,17.1,-17.6,21.6,0.8
SMILES,proCasp3 act,PolyA inh,procasp7 counter,AHR activator
COc1cc(/C=N/Nc2ccc(F)cc2F)cc(OC)c1OC,-15.7,-40.4,-6.7,70.2*
Cc1nc(NCCc2ccccc2F)c(C#N)c(C)c1[N+](=O)[O-],-1.3,-1.8,-10.6,51.5*
O=[N+]([O-])c1cccc(-c2cnc3ccccc3n2)c1,-0.2,-31.5,5.8,28.5
Cc1nc(N)sc1-c1csc(Nc2cccc(O)c2)n1,-9.2,-7.7,-29.8,71.3*
Cc1cc(/C=C2/SC(=S)N(c3cccc(C(F)(F)F)c3)C2=O)c(C)n1-c1cccnc1,-11.4,-3.8,3.1,-3.5
Cc1cccnc1Nc1nc(-c2ccc(O)cc2)cs1,-5.9,-16.8,-3.9,5.3
CCOC(=O)c1ccc(-n2ccnc2)c(NC(=O)c2ccc(Cl)cc2)c1,-2.5,15.9,0.6,53.4*
COc1ccc(-c2cc3ccccc3cn2)cc1,0.8,/,5.3,50.9*
Cc1cc(C)[n+]2[nH]c(N)c(N=Nc3ccccc3)c2n1,-10.5,-0.6,-9.3,69.9*
Cc1ccnc(NC(=O)c2cnc(Cl)c(Cl)c2)c1,-7.4,-21.7,-0.8,58.1*
CCn1cc(CN2CCC(C(=O)Nc3ccc(Oc4cccnc4)cc3)CC2)cn1,1.5,-22.9,3.2,0.4
O=C(Nc1cc(NC(=O)c2ccccc2F)ccc1Cl)c1ccccc1,0.0,-5.3,4.9,79.0*
Cc1ccccc1Nc1nc(-c2sc(NC(=O)c3ccccc3)nc2C)cs1,-0.6,-7.4,-4.6,61.8*
COc1cccc(N(C(=O)c2ccco2)c2nc(-c3sc(NC(=O)c4ccco4)nc3C)cs2)c1,0.4,33.3,-3.6,65.1*
COc1ccc(Cl)cc1NC(=O)C1COc2ccccc2O1 (stereo not drawn),-3.3,-31.4,1.3,31.9
O=C(NNc1nc2cc3c(cc2s1)OCO3)c1ccccc1,-7.1,-6.3,-13.6,61.3*
Cc1cc(SCC(=O)NCCN2C(=O)CSC2=O)nc2c(C)cccc12,1.6,-3.2,-1.9,29.6
COc1ccc(NS(=O)(=O)c2cccc(C(=O)NNC(=O)c3ccc(Br)o3)c2)cc1,13.8,5.0,3.8,0.9
COCc1c(C#N)c(NCCc2ccc(F)cc2)nc(C)c1[N+](=O)[O-],-5.3,-10.1,19.0,75.5*
Cc1cc(C(F)(F)F)n2nc(-c3cccs3)cc2n1,-0.7,-18.4,2.5,19.3
CC(C)n1cnc2c(Nc3cccc(F)c3)nc(NCCO)nc21,-4.9,8.0,2.1,66.4*
Cc1ccc(C)c2c(N)c3c(nc12)CCCCC3 (tested in a mixture with another compound),3.8,3.5,5.4,47.2*
O=C(Nc1nc2nccc(-c3ccccc3)n2n1)C(Cl)(Cl)Cl,2.9,13.1,-8.1,53.9*
O=C(N=Nc1c(O)[nH]c2ccccc12)c1cccs1,1.2,1.4,-4.3,39.6
O=C(O)C(=O)/C(=C\c1ccc(Cl)cc1)c1ccc2ccccc2n1,-14.8,-10.0,9.1,65.4*
SMILES,proCasp3 act,PolyA inh,procasp7 counter,AHR activator
CCOc1cc(C(=O)NCCCn2ccnc2)cc(OCC)c1OCC,-0.5,3.0,7.3,49.8*
Clc1cccc(-c2nc(NCCCN3CCOCC3)c3ccccc3n2)c1,4.0,-5.0,12.5,13.5
CCn1nc(NC(C)=O)c2cc3cccc(C)c3nc21,-10.9,-7.3,-4.7,20.1
O=C(NCCCN1CCCC1=O)c1ccc(Cl)c(S(=O)(=O)N2CCCCC2)c1,4.2,/,6.6,-0.8
CCSc1nnc2nc3[nH]c4c(C)cccc4c3nn12,5.2,0.1,-0.5,54.4*
COc1ccc(C)c2sc(NC(=O)C3CC3)nc12,1.0,2.4,-1.4,73.7*
CSC(=NC#N)N1CCN(c2ccccc2)CC1,2.3,7.0,-2.3,-4.2
